Experimental data published in ChEMBL document CHEMBL1150283, “Synthesis, cytostatic and anti-HIV evaluations of the new unsaturated acyclic C-5 pyrimidine nucleoside analogues” (Bioorg Med Chem, 2008).

What was measured:
HepG2 = experiment: Antiproliferative activity against human HepG2 cells after 3 days by MTT assay; type: functional, cell-based; conditions: HepG2, 72 h
Summary of the method: (§1)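 Monolayers grown in DMEM with 10% FBS, 2 mM L-glutamine, penicillin/streptomycin at 37 °C, 5% CO2. Seeded at 1 × 10⁴ to 3 × 10⁴ cells/mL, then exposed 72 h to five 10-fold dilutions (10⁻⁸ to 10⁻⁴ M) from 0.04 M DMSO stocks, with a solvent control. MTT added for 4 h, formazan dissolved in DMSO, A570 read. Percentage growth taken against time-zero and untreated OD. Quadruplicates in three experiments; IC50 by linear regression.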

CCRF-CEM = experiment: Antiproliferative activity against human CEM cells after 3 days by MTT assay; type: functional, cell-based; conditions: 72 h
[1] = test system: Human immunodeficiency virus 1; experiment: Antiviral activity against HIV1 assessed as inhibition of virus-induced cytopathogenicity in CEM cells; type: functional, organism-based; conditions: Human immunodeficiency virus 1, CCRF-CEM
Summary of the method: (§2)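 CEM cell cultures infected with HIV-1 or HIV-2. Virus-induced cytopathicity scored as syncytia formation.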

SW-620 = experiment: Antiproliferative activity against human SW620 cells after 3 days by MTT assay; type: functional, cell-based; conditions: SW-620, 72 h; summary of the method: as §1
L1210 = experiment: Antiproliferative activity against mouse L1210 cells after 2 days by MTT assay; type: functional, cell-based; conditions: L1210, 48 h
[2] = test system: Human immunodeficiency virus 2; experiment: Antiviral activity against HIV2 assessed as inhibition of virus-induced cytopathogenicity in CEM cells; type: functional, organism-based; conditions: Human immunodeficiency virus 2, CCRF-CEM; summary of the method: as §2
[3] = Cytotoxicity against human WI38 cells after 3 days by MTT assay; type: cell-based; conditions: WI-38, 72 h; summary of the method: as §1
HeLa = experiment: Antiproliferative activity against human HeLa cells after 3 days by MTT assay; type: functional, cell-based; conditions: 72 h; summary of the method: as §1
MIA PaCa-2 = experiment: Antiproliferative activity against human MiaPaCa2 cells after 3 days by MTT assay; type: functional, cell-based; conditions: MIA PaCa-2, 72 h; summary of the method: as §1
Coxsackievirus B4 = experiment: Antiviral activity against Coxsackie B4 virus assessed as inhibition of virus-induced cytopathogenicity in HeLa cells; type: functional, organism-based; conditions: Enterovirus B
Summary of the method: (§3)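 Cytopathicity-reduction assay: Coxsackie B4 virus in HeLa cell cultures; influenza A (H3N2) in MDCK cell cultures. Virus-induced cytopathicity is scored at the time point when untreated virus-exposed cultures reach full cytopathic effect.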

[4] = Antiproliferative activity against human Molt4/C8 cells after 3 days by MTT assay; type: functional, cell-based; conditions: MOLT-4, 72 h
MCF7 = experiment: Antiproliferative activity against human MCF7 cells after 3 days by MTT assay; type: functional, cell-based; conditions: MCF7, 72 h; summary of the method: as §1
Influenza A virus H3N2 = experiment: Antiviral activity against influenza A virus H3N2 assessed as inhibition of virus-induced cytopathogenicity in MDCK cells; type: functional, organism-based; summary of the method: as §3
Human alphaherpesvirus 3 = experiment: Antiviral activity against Varicella-Zoster virus assessed as inhibition of virus-induced cytopathogenicity in HEL cells; type: functional, organism-based; conditions: Human alphaherpesvirus 3, HEL

Compound	IC50 (HepG2) [µM]	IC50 (CCRF-CEM) [µM]	EC50 [1] [µM]	IC50 (SW-620) [µM]	IC50 (L1210) [µM]	EC50 [2] [µM]	IC50 [3] [µM]	IC50 (HeLa) [µM]	IC50 (MIA PaCa-2) [µM]	EC50 (Coxsackievirus B4) [µM]	IC50 [4] [µM]	IC50 (MCF7) [µM]	EC50 (Influenza A virus H3N2) [µM]	EC50 (Human alphaherpesvirus 3) [µM]
CCCCCc1ccc(C#Cc2cn(C/C=C/CN3C(=O)c4ccccc4C3=O)c(=O)[nH]c2=O)cc1	4.3	23	14	30	39	3.1	25	27	26	12	17	5.6		
CCCCC#Cc1cn(C/C=C\CN2C(=O)c3ccccc3C2=O)c(=O)[nH]c1=O	17	100	≥ 50	82	109	≥ 50	28	33	> 100		41	45		
O=C1c2ccccc2C(=O)N1C/C=C/Cn1cc(C#CCCc2ccccc2)c(=O)[nH]c1=O	7.3	38	≥ 10	11	44	≥ 10	31	29	27		39	13		
O=C1c2ccccc2C(=O)N1C/C=C\Cn1cc(C#Cc2ccc(Br)cc2)c(=O)[nH]c1=O		80	10	> 100	448	> 50	47		> 100		89	> 100		
CCCCCCCCC#Cc1cn(C/C=C/CN2C(=O)c3ccccc3C2=O)c(=O)[nH]c1=O	43	> 250	> 50	87	> 250	> 50	53	> 100	> 100		> 250	66		
CCCCCC#Cc1cn(C/C=C/CN2C(=O)c3ccccc3C2=O)c(=O)[nH]c1=O	9	> 500	> 50	58	> 500	> 50	40	91	60		> 500	44		
CCCCCCCCC#Cc1cn(C/C=C\CN2C(=O)c3ccccc3C2=O)c(=O)[nH]c1=O		39	> 50	67	45	> 50	49	59	68		36	64	2.5	
CCCCCc1ccc(C#Cc2cn(C/C=C\CN3C(=O)c4ccccc4C3=O)c(=O)[nH]c2=O)cc1	18	102	> 2	> 100	28	> 2	> 100	> 100	> 100		30	> 100		8.7
CCCCC#Cc1cn(C/C=C/CN2C(=O)c3ccccc3C2=O)c(=O)[nH]c1=O	7.9	192	≥ 50	> 100	236	≥ 50	35	89	77		171	8.8		
CCCCc1ccc(C#Cc2cn(C/C=C\CN3C(=O)c4ccccc4C3=O)c(=O)[nH]c2=O)cc1	40	23	> 10	> 100		> 10	17	85	56		31	43		
CCCCCCC#Cc1cn(C/C=C/CN2C(=O)c3ccccc3C2=O)c(=O)[nH]c1=O	14	28	≥ 10	32	43	≥ 10	40		30		35	24		
CCCCc1ccc(C#Cc2cn(C/C=C/CN3C(=O)c4ccccc4C3=O)c(=O)[nH]c2=O)cc1	9.1	31	> 10	> 100	42	> 10	40	94	79		29	44		
O=c1[nH]cc(F)c(=O)[nH]1 [FLUOROURACIL]	9.2			8.7	0.69		10		6.5		20			
O=C1c2ccccc2C(=O)N1C/C=C\Cn1cc(C#CCCc2ccccc2)c(=O)[nH]c1=O	> 100	168	35	> 100		≥ 50	> 100	> 100	> 100		146	> 100		
Cc1ccc(C#Cc2cn(C/C=C\CN3C(=O)c4ccccc4C3=O)c(=O)[nH]c2=O)cc1	68	238	> 250	> 100		> 250	> 100	> 100	> 100		266	> 100	20	
